Key:
[1] = test system: Calu-1; test: Growth inhibition of human Calu1 cells at 10 uM after 24 hrs by propidium iodide assay; format: functional; details: Calu-1, 24 h, read-out: GI
[2] = Toxicity against […] assessed as cell growth; format: cell-based; design: concentration or dose not given beside the values
[3] = test system: THP-1; test: Antiinflammatory activity in human THP1 cells assessed as inhibition of LPS-induced TNFalpha release at 10 uM preincubated for 30 mins before LPS challenge by ELISA; format: functional
[4] = test system: ACHN; test: Growth inhibition of human ACHN cells at 10 uM after 48 hrs by propidium iodide assay; details: read-out: GI
[5] = test system: Radical scavenging activity; test: Antioxidant activity assessed as radical DPPH scavenging activity at 1 mM/mL; format: functional
Method in brief: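 DPPH radical scavenging by the Blois method. Compound stock solutions (1 mM) were mixed with 0.3 mM DPPH in methanol in a 3 mL total reaction and left to react at room temperature.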

[6] = test system: HCT-116; test: Growth inhibition of human HCT116 cells at 10 uM after 48 hrs by propidium iodide assay; details: HCT-116, 48 h, read-out: GI
[7] = test system: PANC-1; test: Growth inhibition of human PANC1 cells at 10 uM after 48 hrs by propidium iodide assay; details: PANC-1, 48 h, read-out: GI
[8] = test system: NCI-H460; test: Growth inhibition of human H460 cells at 10 uM after 24 hrs by propidium iodide assay; format: functional; details: NCI-H460, 24 h, read-out: GI
[9] = test system: THP-1; test: Antiinflammatory activity in human THP1 cells assessed as inhibition of LPS-induced IL6 release at 10 uM preincubated for 30 mins before LPS challenge by ELISA; format: functional
[10] = test system: THP-1; test: Antiinflammatory activity in human THP1 cells assessed as inhibition of LPS-induced TNFalpha release at 1 uM preincubated for 30 mins before LPS challenge by ELISA; format: functional
Method in brief: (§1)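 PMA-differentiated THP-1 cells grown in RPMI 1640 with 10% FBS, penicillin and streptomycin. Compounds in 0.5% DMSO were added and preincubated 30 min at 37 °C, then cells were stimulated with E. coli 0127:B8 LPS. Released cytokine was quantified with a BD Biosciences kit per the manufacturer. Percent inhibition of release was calculated versus control. Cytotoxicity was checked in parallel by CCK-8.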

[11] = test system: THP-1; test: Antiinflammatory activity in human THP1 cells assessed as inhibition of LPS-induced IL6 release at 1 uM preincubated for 30 mins before LPS challenge by ELISA; format: functional; method in brief: as §1
[12] = test system: Calu-1; test: Growth inhibition of human Calu1 cells at 500 nM after 24 hrs by propidium iodide assay; format: functional; details: Calu-1, 24 h, read-out: GI
[13] = test system: NCI-H460; test: Growth inhibition of human H460 cells at 500 nM after 48 hrs by propidium iodide assay; details: NCI-H460, 48 h, read-out: GI
[14] = test system: ACHN; test: Growth inhibition of human ACHN cells at 500 nM after 48 hrs by propidium iodide assay; details: read-out: GI
[15] = test system: PANC-1; test: Growth inhibition of human PANC1 cells at 500 nM after 24 hrs by propidium iodide assay; format: functional; details: PANC-1, 24 h, read-out: GI
[16] = test system: HCT-116; test: Growth inhibition of human HCT116 cells at 500 nM after 48 hrs by propidium iodide assay; details: HCT-116, 48 h, read-out: GI
[17] = test system: PANC-1; test: Growth inhibition of human PANC1 cells at 700 nM after 48 hrs by propidium iodide assay; details: PANC-1, 48 h, read-out: GI
[18] = test system: HCT-116; test: Growth inhibition of human HCT116 cells at 700 nM after 48 hrs by propidium iodide assay; details: HCT-116, 48 h, read-out: GI
[19] = test system: Calu-1; test: Growth inhibition of human Calu1 cells at 700 nM after 24 hrs by propidium iodide assay; format: functional; details: Calu-1, 24 h, read-out: GI
[20] = test system: ACHN; test: Growth inhibition of human ACHN cells at 700 nM after 48 hrs by propidium iodide assay; details: read-out: GI
[21] = test system: NCI-H460; test: Growth inhibition of human H460 cells at 700 nM after 48 hrs by propidium iodide assay; details: NCI-H460, 48 h, read-out: GI

## COc1ccc(C(=O)/C=C/c2ccc(OC)cc2OC)cc1
[1]
  inhibition of growth at 10 µM: 31%
[2]
  Activity: 29%
[3]
  inhibition at 10 µM: 0%
[4]
  inhibition of growth at 10 µM: 45%
[5]
  Activity: 32.3%
[6]
  inhibition of growth at 10 µM: 37%
[7]
  inhibition of growth at 10 µM: 36%
[8]
  inhibition of growth at 10 µM: 38%
[9]
  inhibition at 10 µM: 39%

## COc1ccc(/C=C/C(=O)c2ccccc2)c(OC)c1
[1]
  inhibition of growth at 10 µM: 91%
[2]
  Activity: 79%
[3]
  inhibition at 10 µM: 98%
[4]
  inhibition of growth at 10 µM: 93%
[5]
  Activity: 38%
[6]
  inhibition of growth at 10 µM: 95%
[7]
  inhibition of growth at 10 µM: 94%
[8]
  inhibition of growth at 10 µM: 92%
[9]
  inhibition at 10 µM: 100%

## C[C@@H]1C[C@H]2[C@@H]3CCC4=CC(=O)C=C[C@]4(C)[C@@]3(F)[C@@H](O)C[C@]2(C)[C@@]1(O)C(=O)CO [DEXAMETHASONE]
[2]
  Activity: 0%
[10]
  inhibition at 1 µM: 73%
[11]
  inhibition at 1 µM: 84%

## COc1ccc(/C=C/C(=O)c2ccc(Cl)cc2Cl)c(OC)c1
[1]
  inhibition of growth at 10 µM: 30%
[2]
  Activity: 2%
[3]
  inhibition at 10 µM: 0%
[4]
  inhibition of growth at 10 µM: 35%
[5]
  Activity: 11.3%
[6]
  inhibition of growth at 10 µM: 26%
[7]
  inhibition of growth at 10 µM: 35%
[8]
  inhibition of growth at 10 µM: 29%
[9]
  inhibition at 10 µM: 6%

## COc1ccc(/C=C/C(=O)c2ccc(OC)cc2OC)c(OC)c1
[1]
  inhibition of growth at 10 µM: 32%
[2]
  Activity: 35%
[3]
  inhibition at 10 µM: 2%
[4]
  inhibition of growth at 10 µM: 48%
[5]
  Activity: 31.3%
[6]
  inhibition of growth at 10 µM: 31%
[7]
  inhibition of growth at 10 µM: 43%
[8]
  inhibition of growth at 10 µM: 38%
[9]
  inhibition at 10 µM: 81%

## Nc1ccn([C@@H]2O[C@H](CO)[C@@H](O)C2(F)F)c(=O)n1 [GEMCITABINE]
[12]
  inhibition of growth at 0.5 µM: 70%
[13]
  inhibition of growth at 0.5 µM: 68%
[14]
  inhibition of growth at 0.5 µM: 70%
[15]
  inhibition of growth at 0.5 µM: 71%
[16]
  inhibition of growth at 0.5 µM: 76%

## COc1cc(/C=C/C(=O)c2ccc(Cl)cc2)cc(OC)c1OC
[1]
  inhibition of growth at 10 µM: 67%
[2]
  Activity: 79%
[3]
  inhibition at 10 µM: 98%
[4]
  inhibition of growth at 10 µM: 57%
[5]
  Activity: 36.5%
[6]
  inhibition of growth at 10 µM: 92%
[7]
  inhibition of growth at 10 µM: 66%
[8]
  inhibition of growth at 10 µM: 54%
[9]
  inhibition at 10 µM: 100%

## COc1ccc(O)c(C(C)(C)C)c1.COc1ccc(O)cc1C(C)(C)C
[5]
  Activity: 74%

## COc1ccc(/C=C/C(=O)c2ccc(Cl)cc2)c(OC)c1
[1]
  inhibition of growth at 10 µM: 28%
[2]
  Activity: 0%
[3]
  inhibition at 10 µM: 0%
[4]
  inhibition of growth at 10 µM: 28%
[5]
  Activity: 26.4%
[6]
  inhibition of growth at 10 µM: 22%
[7]
  inhibition of growth at 10 µM: 29%
[8]
  inhibition of growth at 10 µM: 29%
[9]
  inhibition at 10 µM: 12%

## COc1cc(/C=C/C(=O)c2ccccc2)cc(OC)c1OC
[1]
  inhibition of growth at 10 µM: 7%
[2]
  Activity: 73%
[3]
  inhibition at 10 µM: 100%
[4]
  inhibition of growth at 10 µM: 33%
[5]
  Activity: 47.2%
[6]
  inhibition of growth at 10 µM: 0%
[7]
  inhibition of growth at 10 µM: 7%
[8]
  inhibition of growth at 10 µM: 15%
[9]
  inhibition at 10 µM: 100%

## CN1CC[C@H](c2c(O)cc(O)c3c(=O)cc(-c4ccccc4Cl)oc23)[C@H](O)C1 [ALVOCIDIB]
[17]
  inhibition of growth at 0.7 µM: 75%
[18]
  inhibition of growth at 0.7 µM: 71%
[19]
  inhibition of growth at 0.7 µM: 68%
[20]
  inhibition of growth at 0.7 µM: 68%
[21]
  inhibition of growth at 0.7 µM: 84%

— ChEMBL document CHEMBL1156852, “Synthesis and biological evaluation of simple methoxylated chalcones as anticancer, anti-inflammatory and antioxidant agents” (Bioorg Med Chem, 2010)
